Assay results as given in publication PMC8162940 (Nature chemical biology, 2021).

Tests used:
Ikaros = Ikaros (Mus musculus, UniProt Q03267+Q8C7D2, I391V); assay: Ikaros levels in murine splenocytes, flow cytometry; format: cell-based; conditions: Crbn^I391V/I391V but not wildtype cells, 1 μM, 16h
IL-2 = IL-2 secretion from stimulated Jurkat cells; format: cell-based, human; conditions: Jurkat cells pre-treated with 1 μM for 18h, then stimulated 24h
Method in brief: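 Jurkat cells were pre-incubated 18 h with 1 μM test compound, then activated with ImmunoCult CD3/CD28 activator for 24 h, and supernatant IL-2 was measured by AlphaLISA. Mean ± SD of 3 (unstimulated) or 4 (stimulated) biological samples, representative of 2 experiments. Two-way ANOVA with Bonferroni correction.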

Ikaros, sequence (Q03267 whole entry): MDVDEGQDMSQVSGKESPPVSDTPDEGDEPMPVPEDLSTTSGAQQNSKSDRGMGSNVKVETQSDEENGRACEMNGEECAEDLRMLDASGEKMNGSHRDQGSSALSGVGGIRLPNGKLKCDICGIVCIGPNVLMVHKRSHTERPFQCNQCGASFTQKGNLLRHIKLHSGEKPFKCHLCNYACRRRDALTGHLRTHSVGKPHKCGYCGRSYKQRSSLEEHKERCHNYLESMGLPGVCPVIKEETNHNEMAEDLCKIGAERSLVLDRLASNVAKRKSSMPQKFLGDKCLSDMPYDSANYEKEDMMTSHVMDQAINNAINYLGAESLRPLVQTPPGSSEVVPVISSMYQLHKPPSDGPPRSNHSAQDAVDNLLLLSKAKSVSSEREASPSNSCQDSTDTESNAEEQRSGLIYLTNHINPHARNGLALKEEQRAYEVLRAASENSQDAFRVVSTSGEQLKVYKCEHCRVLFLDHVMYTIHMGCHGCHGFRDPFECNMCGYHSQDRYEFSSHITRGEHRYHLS
Ikaros, sequence (Q8C7D2 whole entry I391V): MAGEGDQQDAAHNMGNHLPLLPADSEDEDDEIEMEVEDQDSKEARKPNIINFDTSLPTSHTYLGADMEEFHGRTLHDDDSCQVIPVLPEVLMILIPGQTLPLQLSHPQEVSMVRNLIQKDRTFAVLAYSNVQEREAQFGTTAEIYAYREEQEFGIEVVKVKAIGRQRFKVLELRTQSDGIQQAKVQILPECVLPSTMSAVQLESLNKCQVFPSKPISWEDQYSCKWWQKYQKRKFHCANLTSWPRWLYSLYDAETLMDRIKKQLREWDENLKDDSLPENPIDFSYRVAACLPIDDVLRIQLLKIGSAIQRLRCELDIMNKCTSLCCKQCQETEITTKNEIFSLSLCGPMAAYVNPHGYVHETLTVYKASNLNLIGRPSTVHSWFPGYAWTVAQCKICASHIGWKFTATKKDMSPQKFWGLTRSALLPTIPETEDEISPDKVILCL
Ikaros, sequence (Q3U1J4 whole entry partner): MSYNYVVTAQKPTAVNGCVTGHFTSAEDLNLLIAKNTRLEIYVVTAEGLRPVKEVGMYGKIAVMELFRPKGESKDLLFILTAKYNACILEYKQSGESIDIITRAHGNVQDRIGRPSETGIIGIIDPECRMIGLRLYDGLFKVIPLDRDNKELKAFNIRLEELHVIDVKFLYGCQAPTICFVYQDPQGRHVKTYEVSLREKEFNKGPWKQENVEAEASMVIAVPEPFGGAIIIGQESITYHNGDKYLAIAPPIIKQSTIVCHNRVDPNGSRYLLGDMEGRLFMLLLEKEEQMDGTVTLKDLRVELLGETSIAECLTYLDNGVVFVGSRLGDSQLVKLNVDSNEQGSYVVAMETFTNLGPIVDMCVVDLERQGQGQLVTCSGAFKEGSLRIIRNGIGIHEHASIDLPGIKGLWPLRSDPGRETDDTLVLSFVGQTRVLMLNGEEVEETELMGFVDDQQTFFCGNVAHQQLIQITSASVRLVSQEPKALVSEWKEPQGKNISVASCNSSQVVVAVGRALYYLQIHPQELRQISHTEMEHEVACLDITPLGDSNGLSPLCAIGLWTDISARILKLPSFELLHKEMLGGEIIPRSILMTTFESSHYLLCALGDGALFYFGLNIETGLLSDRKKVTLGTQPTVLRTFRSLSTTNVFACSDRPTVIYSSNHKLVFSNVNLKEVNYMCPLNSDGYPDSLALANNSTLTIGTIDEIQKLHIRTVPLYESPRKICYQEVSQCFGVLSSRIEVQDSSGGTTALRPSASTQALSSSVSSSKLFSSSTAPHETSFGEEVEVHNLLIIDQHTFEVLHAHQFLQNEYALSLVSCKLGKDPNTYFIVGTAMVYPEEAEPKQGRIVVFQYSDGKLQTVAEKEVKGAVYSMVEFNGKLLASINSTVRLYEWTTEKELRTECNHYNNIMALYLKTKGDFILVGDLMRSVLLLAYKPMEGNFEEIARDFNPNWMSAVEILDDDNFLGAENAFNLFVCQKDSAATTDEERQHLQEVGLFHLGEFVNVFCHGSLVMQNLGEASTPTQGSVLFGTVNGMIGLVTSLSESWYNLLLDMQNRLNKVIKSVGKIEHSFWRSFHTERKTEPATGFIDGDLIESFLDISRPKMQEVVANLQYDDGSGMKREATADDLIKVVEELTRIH

Nc1cccc2c1CN(C1CCC(=O)NC1=O)C2=O (centres unmarked) [lenalidomide]
Ikaros degradation in splenocytes (Ikaros): induced selective degradation of Ikaros | IL-2 secretion (IL-2): enhanced IL-2 secretion
